Experimental findings from ChEMBL document CHEMBL1141606, “7-Azaindole derivatives as potential partial nicotinic agonists” (Bioorg Med Chem Lett, 2008) are described below.

A word on the Ki: it is the equilibrium dissociation constant of an inhibitor or competing ligand from its target. Broadly, the half-life is the time needed for the level to fall by half in the phase considered. Broadly, the bioavailability is the share of a dose that reaches the circulation, judged against a reference dose that is usually intravenous. For orientation: Kp means tissue or fluid exposure divided by exposure in the circulation. The term Cmax denotes the maximum level reached in the sampled fluid or tissue.

Data set [1] concerns the target T1, Neuronal acetylcholine receptor; alpha4/beta2 (Rattus norvegicus) (UniProt P09483+P12390). Description: Agonist activity at alpha4beta2 nAChR in rat striatal membranes assessed as effect on [3H]dopamine release. As to conditions: Striatum, Slice, in the assay text read “striatal slices” for “striatal membranes”. The data set is classed as functional. The procedure, abridged: (§1)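 Rat striatal slices were used for [3H]dopamine release. Test compound was added with the K+ pulse for 5 min, at 10 nM (t = 50 min) and 1 µM (t = 90 min). […] In parallel runs, mecamylamine (0.1 µM) or DHβE (1 µM) sensitivity was read as percent inhibition of evoked release.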

For data set [2], the target named is T2, Neuronal acetylcholine receptor; alpha4/beta2 (Rattus norvegicus, UniProt P09483+P12390). Description: (§2) Displacement of [3H]cytisine from alpha-4-beta-2 nAChR in rat brain membrane. It counts as cell membranes. A digest of the protocol: (§3)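 Competition binding against [3H]cytisine on rat brain membranes at a contract lab, following a published nicotinic binding protocol. Affinity reported as Ki.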
On the technique in general: Displacement assays read how much labelled ligand stays bound in the presence of the test substance.

The target in data set [3] is T1, Neuronal acetylcholine receptor; alpha4/beta2 (Rattus norvegicus). The data set is described as §2. It counts as cell membranes. A digest of the protocol: as §3
Data set [4] in a line: Metabolic stability in human liver. It counts as ADME, tissue-based. A digest of the protocol: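 In vitro incubation with human liver homogenate; metabolic stability expressed as half-life (t1/2, min).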
The target of data set [5] is T2, Neuronal acetylcholine receptor; alpha4/beta2. The data set is described as follows: Displacement of [3H]L-nicotine from alpha-4-beta-2 nAChR in rat cerebral cortex. It counts as tissue-based.
The target in data set [6] is T1, Neuronal acetylcholine receptor; alpha4/beta2 (Rattus norvegicus). The data set is described as follows: Agonist activity at alpha-4-beta-2 nAChR in rat striatal membranes assessed as effect on [3H]dopamine release relative to nicotine. It counts as functional. As to conditions: Striatum, Slice, in the assay text read “striatal slices” for “striatal membranes”. A digest of the protocol:
as §1

The nature of data set [7]: Oral bioavailability in rat. It counts as ADME, organism-based. As to conditions: in vivo. A digest of the protocol:
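Rat pharmacokinetic study with both intravenous and oral dosing; oral bioavailability (%) derived by comparing the two routes.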

A short description of data set [8]: Ratio of drug level in brain to plasma in po dosed rat. It counts as ADME, organism-based. The procedure, abridged:
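Rat iv/po pharmacokinetic study. Drug levels were measured in brain (ng/g) and plasma (ng/ml) after oral administration, and the brain-plasma ratio was derived from them.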

Data set [9] is described as follows: Drug level in po dosed rat brain. Further details: route oral. The data set is classed as ADME, organism-based. The procedure, abridged:
(§4)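 Rats dosed orally; drug concentrations at Cmax measured in brain tissue (ng/g) and in plasma (ng/ml).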

Data set [10] is described as follows: Drug level in po dosed rat plasma. The data set is classed as ADME, organism-based. More on the design: route oral. A digest of the protocol: as §4
For data set [11], the target named is T1, Neuronal acetylcholine receptor; alpha4/beta2 (Rattus norvegicus). Description: Antagonist activity at alpha-4-beta-2 nAChR in rat striatal slices assessed as blockade of nicotine-induced [3H]dopamine release at 10 uM. Further details: scale not given: the % may be the effect or the level left. As to conditions: Striatum, Slice.

The source made the active and inactive calls.

T2 sequence (P09483 whole entry): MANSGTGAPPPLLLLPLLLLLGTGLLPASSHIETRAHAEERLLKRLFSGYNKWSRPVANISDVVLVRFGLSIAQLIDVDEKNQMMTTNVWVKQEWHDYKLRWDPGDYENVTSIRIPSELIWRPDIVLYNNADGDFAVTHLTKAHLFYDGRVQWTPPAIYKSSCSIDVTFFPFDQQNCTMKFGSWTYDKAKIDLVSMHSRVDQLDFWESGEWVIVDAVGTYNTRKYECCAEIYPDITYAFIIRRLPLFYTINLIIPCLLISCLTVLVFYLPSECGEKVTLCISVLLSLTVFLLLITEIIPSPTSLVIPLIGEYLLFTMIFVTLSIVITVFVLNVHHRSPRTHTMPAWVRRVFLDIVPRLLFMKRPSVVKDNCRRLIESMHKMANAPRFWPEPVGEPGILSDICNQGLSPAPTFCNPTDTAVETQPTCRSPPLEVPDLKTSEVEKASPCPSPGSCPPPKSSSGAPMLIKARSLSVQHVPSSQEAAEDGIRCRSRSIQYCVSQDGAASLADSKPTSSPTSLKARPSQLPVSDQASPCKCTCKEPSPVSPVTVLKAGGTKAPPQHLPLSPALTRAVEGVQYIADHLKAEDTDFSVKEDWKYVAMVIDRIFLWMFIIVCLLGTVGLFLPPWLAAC
T2 sequence (P12390 whole entry): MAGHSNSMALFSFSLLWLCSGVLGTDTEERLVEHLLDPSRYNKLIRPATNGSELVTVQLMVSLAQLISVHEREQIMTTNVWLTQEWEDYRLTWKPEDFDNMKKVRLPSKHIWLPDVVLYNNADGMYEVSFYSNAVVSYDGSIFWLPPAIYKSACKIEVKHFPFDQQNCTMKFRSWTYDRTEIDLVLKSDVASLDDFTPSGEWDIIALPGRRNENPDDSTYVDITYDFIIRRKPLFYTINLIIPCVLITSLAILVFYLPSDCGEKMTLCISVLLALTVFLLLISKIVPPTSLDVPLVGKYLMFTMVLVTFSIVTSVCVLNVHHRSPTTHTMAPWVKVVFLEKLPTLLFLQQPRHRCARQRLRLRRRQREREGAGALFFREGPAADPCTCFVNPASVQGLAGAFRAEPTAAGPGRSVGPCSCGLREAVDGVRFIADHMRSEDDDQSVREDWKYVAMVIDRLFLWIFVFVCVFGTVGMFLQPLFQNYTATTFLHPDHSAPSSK

For `c1cnc2[nH]c(C3CCNC3)cc2c1` (configuration not stated), in data set [1], the outcome was Active.
As to `Clc1ccc2c(C3CCCNC3)c[nH]c2n1` (configuration not stated), in data set [2], the affinity corresponds to a Ki of 2.95 µM.
The same measure, in the same setting: in the case of `Fc1ccc2cc(C[C@H]3CCCN3)[nH]c2n1` it was 0.316 µM; in that of `Clc1ccc2cc(C3CCCNC3)[nH]c2n1` (single isomer, unassigned; (+)), 3.46 µM.
In the case of `Clc1ccc2cc(C3CCCNC3)[nH]c2n1` (racemic), the result in data set [3] was inactive.
For the molecule `c1cnc2[nH]c(C3CCNC3)cc2c1` (racemic), in data set [2], affinity was put at a Ki of 0.016 µM.
As to `CN1CCC[C@H]1Cc1cc2cccnc2[nH]1`, in data set [2], the Ki stood at 0.691 µM.
With `Brc1ccc2cc(C[C@@H]3CCCN3)[nH]c2n1`, the outcome in data set [3] was inactive.
Consider `c1cnc2[nH]cc(C3CCCNC3)c2c1` (configuration not stated), for which the affinity in data set [2] corresponds to a Ki of 2.95 µM.
On to `Fc1ccc2cc(C[C@@H]3CCCN3)[nH]c2n1`, for which the affinity in data set [2], expressed as Ki, was 2 µM.
With `c1cnc2[nH]c(C3CCCNC3)cc2c1` (single isomer, unassigned; (+)), in data set [3], the result was inactive.
On the same count and under the same terms, in the case of `Clc1ccnc2[nH]c(C3CCCNC3)cc12` (configuration not stated) it was “inactive”.
As for `Br.c1cnc2[nH]c(C3CCNC3)cc2c1` (configuration not stated), the Ki in data set [2] turned out to be 0.01 µM. In data set [4], this molecule returned a half-life of 2.23 h.
For the molecule `Clc1ccc2cc(C3CCCNC3)[nH]c2n1` (single isomer, unassigned; (-)), the result in data set [3] was inactive.
The molecule `c1cnc2[nH]c(C[C@@H]3CCCN3)cc2c1` showed a Ki in data set [2] of 2.75 µM.
With `CN[C@@H](C)C/C=C/c1cncc(OC)c1`, the Ki in data set [5] turned out to be 0.011 µM.
In the case of `Clc1ccc2cc(C[C@@H]3CCCN3)[nH]c2n1`, affinity in [2] was put at a Ki of 3.72 µM.
As for `CN1CCC[C@@H]1Cc1cc2cccnc2[nH]1`, the affinity in data set [2] corresponds to a Ki of 2.51 µM.
`c1cnc2[nH]c(C3CCCNC3)cc2c1` (single isomer, unassigned; (-)) came in with an inhibition constant Ki in [2] of 2 µM.
Take `c1cnc2[nH]c(C[C@H]3CCCN3)cc2c1`: in data set [1], the outcome was Active. Besides, the figures for the Activity in data set [6] and in data set [11] were 62% and 70%, respectively. Also, in data set [4], the half-life came to 4.43 h. Further, the bioavailability in data set [7] is 11.3%. The Kp in [8] stood at 3.7. For the same molecule, the Cmax in [9] came to 280 ng/g; in data set [10], 120 ng/mL.
Molecule `c1cnc2[nH]c(C3CCNC3)cc2c1` (single isomer, unassigned; (-)) showed a Ki in data set [2] of 0.251 µM.
Turning to `COc1ccc2cc(C[C@H]3CCCN3)[nH]c2n1`, the result in [3] was inactive.
In turn, `Brc1ccc2cc(C[C@H]3CCCN3)[nH]c2n1` registered a Ki in data set [2] of 0.691 µM.
On the same count and under the same terms, next, `Clc1ccc2cc(C[C@H]3CCCN3)[nH]c2n1`: 0.147 µM.
